Test results as given in paper PMC3846294 (Chemical research in toxicology, 2013).
Like-named read-outs stand apart in the source and are kept apart here.

How the values were obtained:
hSULT2A1 [1] = target: T1, hSULT2A1 (Homo sapiens, UniProt Q06520); assay: Structural modification of hSULT2A1 by quinones, proteolytic digestion and LC/MS; conditions: 15 μM hSULT2A1 with 250 μM quinone, 1 h, pH 8.0, 25 °C
T1 sequence (Q06520 1-285): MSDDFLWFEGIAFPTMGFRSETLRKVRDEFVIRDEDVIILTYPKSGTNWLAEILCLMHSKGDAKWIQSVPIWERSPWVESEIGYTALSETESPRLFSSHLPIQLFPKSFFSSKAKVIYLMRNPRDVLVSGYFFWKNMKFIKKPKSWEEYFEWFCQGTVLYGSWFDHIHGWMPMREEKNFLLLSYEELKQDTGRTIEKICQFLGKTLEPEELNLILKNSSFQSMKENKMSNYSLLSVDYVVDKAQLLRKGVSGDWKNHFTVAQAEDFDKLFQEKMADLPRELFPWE
How it was run: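 Recombinant hSULT2A1 was expressed in E. coli BL21(DE3), purified, and desalted of DTT into 50 mM Tris-HCl pH 8.0. 15 μg enzyme was reacted with quinone (17:1 molar ratio), then alkylated with 45 mM final 4-vinylpyridine for 1 h. Digestion used 0.6 μg trypsin with 10% v/v acetonitrile at 37 °C for 16 h, plus 1 μg Glu-C where needed. Peptides were analysed by LC/MS.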

hSULT2A1 [2] = target: T1, hSULT2A1; assay: Binding of PAP to quinone-pretreated hSULT2A1; conditions: in the absence of DHEA; pretreatment with 10 μM quinone
How it was run: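 Purified recombinant hSULT2A1 was expressed in E. coli BL21(DE3) and pretreated with test compound for 1 h at 25 °C. It was then placed at 15 nM final (dimer) in 0.25 M potassium phosphate, pH 7.4, without DHEA, 20 min before titration. PAP was added to 0.5–300 μM final at 37 °C. Intrinsic fluorescence (ex 290/em 347 nm) was read 10 s after each addition, dilution-corrected, in duplicate. Dissociation constants were derived.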

hSULT2A1 [3] = target: T1, hSULT2A1; type: biochemical; conditions: 100-fold dilution, 0.5 μM DHEA (Figure 4)
How it was run: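 E. coli-expressed, purified hSULT2A1 was preincubated with test compound for 1 h at 25 °C, then diluted 100-fold into a standard assay containing 0.5 μM 3H-DHEA. The mixture was prewarmed at 37 °C for 2 min, and the reaction was started with 30 ng of enzyme. It ran for 3 or 4 min at 37 °C to keep initial velocity. Runs were in triplicate, mean ± SD, compared with untreated enzyme by paired two-tailed t test (p < 0.05).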

Row | Compound | Protein adducts at cysteines of hSULT2A1 (hSULT2A1 [1]) | Binding of PAP to the pretreated enzyme (hSULT2A1 [2]) | Catalytic activity of hSULT2A1 following preincubation with PBQ (hSULT2A1 [3]; PBQ 0.5 μM or 1.0 μM) | Catalytic activity of hSULT2A1 following preincubation with PBQ (hSULT2A1 [3]; PBQ 5.0 μM or higher)
1 | 4′-chlorophenyl-2,5-benzoquinone [4′-Cl-BQ] | protein adducts were observed at Cys55 and Cys199 | no detectable binding of PAP |  | 
2 | O=C1C=CC(=O)C(c2ccccc2Cl)=C1 [2′-Cl-BQ, 2′-chlorophenyl-2,5-benzoquinone] | protein adducts were observed at Cys55 and Cys199 | no detectable binding of PAP |  | 
3 | O=C1C=C(Cl)C(=O)C(c2ccc(Cl)cc2)=C1Cl [3,6,4′-triCl-BQ, 4′-chlorophenyl-3,6-dichloro-2,5-benzoquinone] | a dichlorinated adduct was found in the digested peptides containing Cys55 and Cys199 |  |  | 
4 | O=C1C=CC(=O)C(c2ccccc2)=C1 [PBQ, phenyl-2,5-benzoquinone] | protein adducts were observed at Cys55 and Cys199 |  | increase in the catalytic activity | decreases in catalytic activity
